One experiment concerns BGC-823. The experiment in a line: Cytotoxicity against human BGC-823 cells measured after 24 to 72 hrs by MTT assay. The experiment is classed as functional, cell-based. In a few lines: (§1)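 Cells were grown in RPMI 1640 with 10% FBS and penicillin/streptomycin at 37 °C, 5% CO2. They were seeded at 1×10^4 cells/well and allowed to attach for 24 h. Compounds at various concentrations were then applied for 24, 48 or 72 h (DMSO below 1.25%). MTT (5.0 mg/mL) was added 3 h before the end, formazan was dissolved in DMSO and OD was read at 570 nm. Doxorubicin served as reference. Data are mean ± SD, n=3.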
(Formazan colour is commonly taken as a measure of viable cells.)

For a further experiment, the system named is SW480. The experiment in a line: Cytotoxicity against human SW480 cells measured after 24 to 72 hrs by MTT assay. It is filed as functional, cell-based. In short, it runs like this: as §1
A short description of experiment [1]: Antioxidant activity assessed as DPPH radical scavenging activity incubated for 30 mins under dark condition relative to control. It is filed as functional. Further details: concentration or dose not given beside the values. In short, it runs like this:
(§2)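 Compounds at a range of concentrations were mixed with DPPH solution and kept 30 min in the dark. Absorbance was read at 517 nm. % activity = [(control A − sample A)/control A] × 100. Vitamin C and ebselen served as positive controls and DMSO as the negative control. Fold is expressed relative to vitamin C (set as 1). Values are mean ± SD of three independent experiments.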
Background: Loss of DPPH colour is used to gauge radical scavenging.

For experiment [2], the target named is T1, Thioredoxin reductase 1, cytoplasmic (Rattus norvegicus, UniProt O89049).
T1 sequence (O89049 whole entry): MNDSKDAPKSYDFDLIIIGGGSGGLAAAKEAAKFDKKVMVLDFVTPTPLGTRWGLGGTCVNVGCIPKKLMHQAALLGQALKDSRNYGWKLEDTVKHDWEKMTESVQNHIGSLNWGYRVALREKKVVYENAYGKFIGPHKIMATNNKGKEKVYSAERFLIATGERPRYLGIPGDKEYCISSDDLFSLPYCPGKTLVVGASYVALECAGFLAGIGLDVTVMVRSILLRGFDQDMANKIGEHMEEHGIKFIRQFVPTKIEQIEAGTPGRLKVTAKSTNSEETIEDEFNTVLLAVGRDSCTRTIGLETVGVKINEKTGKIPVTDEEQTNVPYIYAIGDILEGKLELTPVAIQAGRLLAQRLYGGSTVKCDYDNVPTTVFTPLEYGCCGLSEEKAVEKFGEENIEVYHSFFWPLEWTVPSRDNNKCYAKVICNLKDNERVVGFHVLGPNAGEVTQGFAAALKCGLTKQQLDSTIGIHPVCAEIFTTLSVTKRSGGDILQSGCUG
As to the kind of experiment: Inhibition of rat TrxR1 using DTNB as substrate preincubated for 15 mins followed by substrate addition and measured for 20 mins by colorimetric method. In short, it runs like this:
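Rat TrxR1 (5 nM) was used in 100 mM potassium phosphate pH 7.0 with 1 mM EDTA, 0.1 mg/ml BSA and 0.2 mM NADPH. […] DTNB was then added and the A412 increase was monitored for 20 min.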

The nature of experiment [3]: Antioxidant activity assessed as glutathione peroxidase-like activity at 41 mM measured over 3 mins relative to ebselen glutathione peroxidase-like activity. The experiment is classed as functional. In a few lines:
(§3)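 GPx-like rate measured from GSH/glutathione reductase/NADPH coupling in 50 mM phosphate buffer with 0.1% Triton X-100. The compound was added from a 41 mM solution, and the reaction was started with H2O2 (0.8 mM). A340 was followed for 3 min and expressed as ΔA/min. Values were corrected for the H2O2 + GSH background, and for the compound's own absorbance if coloured. Ebselen (41 mM) served as reference.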

A further experiment relates to DNA. The experiment in a line: Induction of bleomycin-dependent DNA (unknown origin) damage assessed as absorbance at 0.1 mg/ml measured after 1 hr. It is filed as nucleic-acid assay. In a few lines:
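The bleomycin-iron/DNA mixture was incubated at 37 °C for 1 h and stopped with 0.1 M EDTA. Colour was developed with 1% TBA plus 25% HCl at 80 °C for 30 min. After ice cooling, DNA damage was read as the increase in absorbance at 532 nm. L-ascorbic acid served as the positive control.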

Experiment [4] in a line: Potency index, ratio of test compound to vitamin C antioxidant activity assessed as DPPH radical scavenging activity incubated for 30 mins under dark condition. It is filed as functional. In short, it runs like this:
as §2

The next experiment deals with A549. As to the kind of experiment: Cytotoxicity against human A549 cells measured after 24 to 72 hrs by MTT assay. The experiment is classed as functional, cell-based. In a few lines: as §1
The subject of a further experiment is HeLa. The experiment in a line: Cytotoxicity against human HeLa cells measured after 24 to 72 hrs by MTT assay. It is filed as functional, cell-based. In short, it runs like this:
as §1

The nature of experiment [5]: Antioxidant activity assessed as glutathione peroxidase-like activity at 41 mM measured over 3 mins. The experiment is classed as functional. In short, it runs like this:
as §3

The next experiment deals with MCF7. As to the kind of experiment: Cytotoxicity against human MCF7 cells measured after 24 to 72 hrs by MTT assay. It is filed as functional, cell-based. In a few lines: as §1

Activity calls are given as the source filed them. The rule behind the calls is not given here. Where only a bound is given, the exact number is not on record here.

As usually defined, the IC50 is the concentration at which inhibition is half-maximal. Broadly, the inhibition is the change of the read-out against control, counted positive when it falls. The term EC50 denotes the concentration giving half of the maximal effect. Turning to `CC(=O)Oc1ccccc1C(=O)NCc1ccc(-n2[se]c3ccccc3c2=O)cc1`, the IC50 in the experiment on BGC-823 was 2.4 µM; in the experiment on SW480, 2.8 µM; in the experiment with A549 it was 2.1 µM; in the experiment on HeLa it was 1.7 µM; in the experiment with MCF7, 1.5 µM. Further, the inhibition in [1] came out at 57.3%. In addition, the response in experiment [2] was half-maximal at 8.8 µM (EC50). The fold change (FC) in [3] was less than 3. Also, the Activity with DNA was 108. For the same compound, in [4], the Ratio was 0.5. Moreover, in experiment [5], the result was Active.
For the compound `CC(C(=O)NCCn1[se]c2ccccc2c1=O)c1ccc(-c2ccccc2)c(F)c1` (stereo unspecified), the 50% inhibitory concentration (IC50) in the experiment with BGC-823 came to 9.5 µM; in the experiment with SW480, 11.3 µM; in the experiment with A549 it was 13.6 µM; in the experiment with HeLa it was 10.4 µM; in the experiment on MCF7 it was 14.9 µM. The inhibition in experiment [1] amounted to 42.5%. In addition, a half-maximal response in experiment [2] (EC50) required 28.5 µM. For the same compound, the Activity in the experiment on DNA was 85.7. Also, the Ratio in experiment [4] was found to be 0.4. The outcome in experiment [5] was Active.
Turning to `COc1ccc2c(c1)c(CC(=O)NCCn1[se]c3ccccc3c1=O)c(C)n2C(=O)c1ccc(Cl)cc1`, the half-maximal inhibitory concentration (IC50) came to 17.4 µM in the experiment with BGC-823; 14.3 µM with SW480; 11.2 µM in the experiment on A549; 13.6 µM with HeLa; 10.3 µM in the experiment with MCF7. The inhibition in experiment [1] worked out at 27.3%. Besides, in [2], it took 24.5 µM to reach a half-maximal effect (EC50). Besides, the Activity in the experiment on DNA came to 92.4. Moreover, the Ratio in experiment [4] amounted to 0.3. Moreover, the result in experiment [5] was Active.
Turning to `C=C(C(=O)NCCn1[se]c2ccccc2c1=O)c1ccc(CC(C)C)cc1`, the 50% inhibitory concentration (IC50) amounted to 12.5 µM with BGC-823; 11.4 µM with SW480; 9.4 µM with A549; 10.6 µM in the experiment with HeLa; 15.7 µM in the experiment with MCF7. Moreover, the inhibition in experiment [1] was determined as 33.5%. For the same compound, the EC50 in experiment [2] is 23.5 µM. In addition, in the experiment with DNA, the Activity turned out to be 68.4. For the same compound, the Ratio in experiment [4] turned out to be 0.3. Further, the result in experiment [5] was Active.
Consider `CC1=C(CC(=O)NCCn2[se]c3ccccc3c2=O)c2cc(F)ccc2/C1=C\c1ccc([S+](C)[O-])cc1` (stereo unspecified), for which the IC50 in the experiment with BGC-823 was determined as 16.6 µM; in the experiment on SW480, 10.4 µM; with A549, 13.3 µM; with HeLa, 11.3 µM; with MCF7, 14.4 µM. Besides, the inhibition in [1] amounted to 29%. This compound also yielded a 50% effective concentration (EC50) in [2] of 27 µM. Besides, the Activity in the experiment with DNA was 68.4. For the same compound, in [4], the Ratio is 0.3. For the same compound, in experiment [5], the outcome was Active.
In the case of `O=C(NCCn1[se]c2ccccc2c1=O)c1ccccc1Nc1cccc(C(F)(F)F)c1`, the IC50 was 11.4 µM in the experiment on BGC-823; 9.4 µM in the experiment with SW480; 12.2 µM with A549; 15.2 µM with HeLa; 12.6 µM in the experiment on MCF7. Further, in experiment [1], the inhibition amounted to 41.7%. The compound further registered a 50% effective concentration (EC50) in [2] of 24.8 µM. Besides, in the experiment on DNA, the Activity was 77.7. For the same compound, in [4], the Ratio came to 0.4. For the same compound, the result in experiment [5] was Active.

These data come from ChEMBL document CHEMBL5625186, “Synthesis, cytotoxicity, antioxidant activity and molecular modeling of new NSAIDs-EBS derivatives” (Eur J Med Chem, 2023).
